Data as given in article PMC11248911 (RSC Advances, 2024).
Read-outs that look alike come from different tables or passages of the source.

What was measured:
[1] = tested on: MCF-7 human cancer cell line; test: In vitro antiproliferative activity, LDH release assay, MCF-7; type: cell-based; settings: for IC50: Homo sapiens
In short: (§1)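 Cells were grown in RPMI-1640 with 10% heat-inactivated FBS and penicillin/streptomycin at 37 °C, 5% CO2. Seeded at 2 × 10^5 cells per well, grown 18 h, then treated with a concentration series for 48 h. LDH in supernatant and in 6% Triton X-100 lysate was read kinetically for 1 min at 340 nm, using pH 7.5 phosphate buffer with 4.6 mM pyruvate and β-NADH. Release was taken as % of total; IC50 by probit, thrice in triplicate.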

[2] = tested on: normal human skin fibroblast (BJ-1) cell line; test: In vitro antiproliferative activity, LDH release assay, BJ-1 normal cells; type: cell-based; settings: 48 h, read-out: BJ-1 IC50
In short: as §1

aminopeptidase N (APN) = aminopeptidase N (APN) (Homo sapiens, UniProt P15144); test: In vitro APN inhibition assay; type: biochemical
aminopeptidase N (APN), sequence (P15144 whole entry): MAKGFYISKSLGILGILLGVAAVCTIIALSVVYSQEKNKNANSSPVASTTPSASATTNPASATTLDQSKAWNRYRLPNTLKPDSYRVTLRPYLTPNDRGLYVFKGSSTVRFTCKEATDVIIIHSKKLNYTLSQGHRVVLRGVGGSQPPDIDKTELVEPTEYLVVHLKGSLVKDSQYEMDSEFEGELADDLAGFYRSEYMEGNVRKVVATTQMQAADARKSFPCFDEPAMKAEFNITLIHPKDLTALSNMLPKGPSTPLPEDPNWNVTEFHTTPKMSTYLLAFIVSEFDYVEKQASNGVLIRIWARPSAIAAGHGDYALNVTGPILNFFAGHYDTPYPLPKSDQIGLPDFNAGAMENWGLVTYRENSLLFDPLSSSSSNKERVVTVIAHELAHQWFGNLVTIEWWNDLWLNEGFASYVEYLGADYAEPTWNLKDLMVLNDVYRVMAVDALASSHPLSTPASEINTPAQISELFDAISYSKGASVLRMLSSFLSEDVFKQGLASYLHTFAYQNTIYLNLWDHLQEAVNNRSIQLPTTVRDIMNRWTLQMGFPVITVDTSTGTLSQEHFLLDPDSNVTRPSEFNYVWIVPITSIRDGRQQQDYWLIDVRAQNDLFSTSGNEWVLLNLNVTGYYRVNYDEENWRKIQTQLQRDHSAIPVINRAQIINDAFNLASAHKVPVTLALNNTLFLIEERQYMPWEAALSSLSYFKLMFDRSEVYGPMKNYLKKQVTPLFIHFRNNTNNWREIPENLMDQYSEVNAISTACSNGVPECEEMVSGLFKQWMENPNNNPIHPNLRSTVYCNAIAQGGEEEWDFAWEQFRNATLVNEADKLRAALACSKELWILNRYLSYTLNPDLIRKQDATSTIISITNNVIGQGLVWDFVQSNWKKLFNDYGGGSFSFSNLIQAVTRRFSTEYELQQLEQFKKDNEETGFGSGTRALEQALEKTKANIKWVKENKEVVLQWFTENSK
In short: (§2)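 Enzyme activity kits were run per manufacturer's instructions. Experiments were done in triplicate (n = 3) and reported as mean ± SD. IC50s were derived by probit analysis.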

VEGFR2 = type: biochemical, human; settings: biomarker for angiogenesis
MMP9 = test: In vitro MMP9 inhibition assay; type: biochemical, human; settings: biomarker for invasion
In short: as §2

MCF-7 cells [3] = test: Wound healing; type: cell-based, human; settings: control cells 97.03%
MCF-7 cells [4] = test: Cell cycle analysis by flow cytometry; type: cell-based, human; settings: MCF-7, 48 h
MCF-7 cells [5] = test: Apoptosis assay, Annexin-V/FITC and PI flow cytometry; type: cell-based, human; settings: MCF-7, 48 h
[6] = MCF7, 48 h, read-out: MCF-7 IC50
[7] = MCF7, read-out: MCF-7 Experimental activity (pIC50) (converted)

SMILES	IC50 [1, 6] [µM]	IC50 [1, 7] [µM]	also measured
CC1=NN(c2ccccc2Cl)C(c2ccccc2)C1 (stereo not shown) [Compound 3, 1-(2-Chlorophenyl)-4,5-dihydro-3-methyl-5-phenyl-1H-pyrazole]	8.8 ± 0.5	8.8	–
CC1=NN(c2c(Cl)cc(Cl)cc2Cl)C(c2ccccc2)C1 (stereo not shown) [Compound 4, 1-(2,4,6-Trichlorophenyl)-4,5-dihydro-3-methyl-5-phenyl-1H-pyrazole]	8.1 ± 0.5	8.1	–
CNC(=S)N1N=C(C)CC1c1ccccc1 (stereo not shown) [Compound 6, 4,5-Dihydro-N,3-dimethyl-5-phenylpyrazole-1-carbothioamide]	6.4 ± 0.3	6.4	IC50 [2]: 18.2 ± 1.5 µM
CCNC(=S)N1N=C(C)CC1c1ccccc1 (stereo not shown) [Compound 7, N-Ethyl-4,5-dihydro-3-methyl-5-phenylpyrazole-1-carbothioamide]	5.8 ± 0.2	5.8	IC50 [2]: 18.7 ± 1.5 µM
CC1=NN(C(=S)Nc2ccccc2)C(c2ccccc2)C1 (stereo not shown) [Compound 8, 4,5-Dihydro-3-methyl-N,5-diphenylpyrazole-1-carbothioamide]	6.2 ± 0.2	6.2	selectivity index (SI) ([1]; BJ-1 versus MCF-7): 4.7; IC50 [2]: 29.1 ± 2.3 µM; IC50 (aminopeptidase N (APN)): 15.8 µM; VEGFR2 inhibition pIC50 (VEGFR2): 6.7; MMP9 inhibition pIC50 (MMP9): 6.4; percentage closure of the wound gap (MCF-7 cells [3]): 57.77%; cell population in S phase (MCF-7 cells [4]; control 24.79%): 23.02%; cell population in G0/G1 phase (MCF-7 cells [4]; control 65.02%): 72.11%; late apoptosis (MCF-7 cells [5]; control 0.15%): 17.11%; early apoptosis (MCF-7 cells [5]; control 0.37%): 11.52%; total MCF-7 cell death (MCF-7 cells [5]; control 1.95%): 32.91%
CC1=NN(C(=S)NCc2ccccc2)C(c2ccccc2)C1 (stereo not shown) [Compound 9, N-Benzyl-4,5-dihydro-3-methyl-5-phenylpyrazole-1-carbothioamide]	7 ± 0.3	7	–
CC1=NN(c2nc(-c3ccccc3)cs2)C(c2ccccc2)C1 (stereo not shown) [Compound 10, 4,5-Dihydro-3-methyl-5-phenyl-1-(4-phenylthiazol-2-yl)-1H-pyrazole]	7.6 ± 0.3	7.6	–
CC1=NN(c2nc(-c3ccc(F)cc3)cs2)C(c2ccccc2)C1 (stereo not shown) [Compound 11, 1-(4-(4-Fluorophenyl)thiazol-2-yl)-4,5-dihydro-3-methyl-5-phenyl-1H-pyrazole]	6.9 ± 0.2	6.9	–
COc1ccc(-c2csc(N3N=C(C)CC3c3ccccc3)n2)cc1 (stereo not shown) [Compound 12, 4,5-Dihydro-1-(4-(4-methoxyphenyl)thiazol-2-yl)-3-methyl-5-phenyl-1H-pyrazole]	7.1 ± 0.2	7.1	–
CC1=NN(c2nc(-c3ccc(Cl)cc3Cl)cs2)C(c2ccccc2)C1 (stereo not shown) [Compound 13, 1-(4-(2,4-Dichlorophenyl)thiazol-2-yl)-4,5-dihydro-3-methyl-5-phenyl-1H-pyrazole]	6.7 ± 0.2	6.7	–
CC1=NN(C2=NC(=O)C(C)S2)C(c2ccccc2)C1 (stereo not shown) [Compound 15, 2-(4,5-Dihydro-3-methyl-5-phenylpyrazol-1-yl)-5-methylthiazol-4(5H)-one]	8.6 ± 0.3	8.6	–
CC1=NN(C2=NC(=O)C(=Cc3ccc(F)cc3)S2)C(c2ccccc2)C1 (stereo not shown) [Compound 16, 5-(4-Fluorobenzylidene)-2-(4,5-dihydro-3-methyl-5-phenylpyrazol-1-yl)thiazol-4(5H)-one]	6.6 ± 0.2	6.6	–
COc1ccc(C=C2SC(N3N=C(C)CC3c3ccccc3)=NC2=O)cc1 (stereo not shown) [Compound 17, 5-(4-Methoxybenzylidene)-2-(4,5-dihydro-3-methyl-5-phenylpyrazol-1-yl)thiazol-4(5H)-one]	7 ± 0.3	7	–
CC1=NN(C2=NC(=O)C(=Cc3ccc(Cl)cc3Cl)S2)C(c2ccccc2)C1 (stereo not shown) [Compound 18, 5-(2,4-Dichlorobenzylidene)-2-(4,5-dihydro-3-methyl-5-phenylpyrazol-1-yl)thiazol-4(5H)-one]	6.9 ± 0.2	6.9	–
COc1ccc(C=C2SC(N3N=C(C)CC3c3ccccc3)=NC2=O)cc1OC (stereo not shown) [Compound 19, 5-(3,4-Dimethoxybenzylidene)-2-(4,5-dihydro-3-methyl-5-phenylpyrazol-1-yl)thiazol-4(5H)-one]	7.5 ± 0.2	7.5	–
COc1cccc2c1C(=O)c1c(O)c3c(c(O)c1C2=O)C[C@@](O)(C(=O)CO)C[C@@H]3O[C@H]1C[C@H](N)[C@H](O)[C@H](C)O1 [Doxorubicin, reference compound]	4.9 ± 0.3	–	IC50 [2]: 12.9 ± 1.3 µM
O=c1c(O)c(-c2ccc(O)c(O)c2)oc2cc(O)cc(O)c12 [quercetin, reference compound]	–	–	MMP9 inhibition pIC50 (MMP9): 6.7
